The list is not random: actives were taken first. Their share in the collection is about 1.7%.
CAL PDZ FP-1 – inhibitors of human CAL PDZ peptide binding; purified CAL PDZ, TMR-peptide fluorescence polarization, 1 h; Q9HD26; inhibition, % at 24.9 µM; 0.92% of 300,000 active;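 active = mean inhibition of at least 30% with at least half of replicates also reaching 30%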;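 note: 0% = DMSO neutral control and 100% = excess unlabeled competitor peptide PRC23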
miR-122 sensor – miR-122 inhibition in Huh7 cells; Huh7 miR-122 Renilla luciferase sensor, 48 h; neutral wells = 0, positive control = 100; activation (reporter increase), % at 12.5 µM; 0.3% of 340,000 active;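 active = mean replicate activation score at least 90 and every replicate individually at or above 90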;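 note: higher luciferase means less miR-122 activity so hits act as miR-122 inhibitors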
ARNT TACC3 PPI – disrupts binding between human ARNT and TACC3. Q9Y6A5. AlphaScreen His-ARNT PAS-B/GST-TACC3 binding, luminescence; TACC3 fragment carries E629A point mutation. inhibition, % at 9.99 µM. 0.66% of 390,000 active. AID 623870;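 active = mean inhibition of replicates at least 50% and at least half of replicates each reaching 50%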;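 note: 0% = complete ARNT plus TACC3 wells and 100% = ARNT alone without TACC3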
PGC1a acetyl inh – modulators of PGC1a acetylation | U2OS PGC1a acetylation, AlphaScreen anti-acetyl-lysine; with virally co-expressed GCN5 acetyltransferase | inhibition, % at 15.6 µM | 0.17% of 350,000 active;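 active = every replicate shows inhibition of at least 40%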;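 note: 0% = neutral control wells and 100% = positive control wells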
CFTR F508del cor – correctors of CFTR F508del function in bronchial epithelial cells; CFBE cells, YFP halide quenching; stimulated with forskolin plus potentiator P3; % fluorescence drop versus neutral controls; activity (quench increase), % at 7.58 µM; 0.36% of 350,000 active; AID 720511;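 active = mean added fluorescence quench of at least 8% versus neutral control, with both replicates also reaching 8%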;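 note: cells transiently co-express mutant CFTR-F508del with the halide-sensitive YFP; corrector assay measuring rescue of mutant channel to the surface after 24 h compound exposure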
CAL PDZ FP-2 – inhibitors of human CAL PDZ peptide binding; Q9HD26; purified CAL PDZ, TMR-peptide fluorescence polarization, 1 h; inhibition, % at 20 µM; 0.02% of 330,000 active; AID 504414;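 active = highest replicate inhibition of at least 40%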;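 note: plate controls were DMSO neutral control wells for no effect and unlabeled competitor peptide control wells for full effect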
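System: tagged CAL PDZ domain. Schedule: 1 h room-temperature incubation prior to read. Signal: fluorescence polarization (mP). Measure: percent inhibition from loss of millipolarization.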
ARNT Alpha ctr-1 – AlphaScreen artifact in ARNT/TACC3 counter-screen | shares compounds with ARNT TACC3 PPI | His-ARNT PASB-GST AlphaScreen artifact counter-screen, luminescence | AC50, µM (titrated, usually from 68 µM), inactives show at the top dose activity change, negative = signal decrease | 50% of 1,200 active;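 active = every separate test run was called active for a drop in luminescence, with AC50 within twice the top valid dose, actives reach about 71 µM in these data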
ARNT Alpha ctr-2 – AlphaScreen artifact flagged for ARNT-TACC3 inhibitors. AC50, µM. Dual-tagged His-ARNT PASB-GST AlphaScreen artifact counter-screen. shares compounds with ARNT TACC3 PPI. AID 720564. 70% of 45 active;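 active = luminescence drop, with half-maximal potency fitted within twice the sample's top valid dose, cut at about 70 µM in these data; inactive = the rest, including signal moving the wrong way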
Numbers without * were called inactive; [ ] = dose if it differs, or a comment.

Screening O=C(C[C@H]1CC[C@H]2[C@@H](COC[C@H](O)CN2Cc2ccc(Oc3ccccc3)cc2)O1)N1CCN(c2ccccc2)CC1 returned miR-122 sensor -17.4[16.7 µM], ARNT TACC3 PPI 0.8, PGC1a acetyl inh -19.5 and CFTR F508del cor 3.0.
Screening CC(C)NC(=O)N(C)C[C@@H]1Oc2ccc(NC(=O)CCC(F)(F)F)cc2C(=O)N([C@@H](C)CO)C[C@H]1C returned miR-122 sensor 0.7[16.7 µM], ARNT TACC3 PPI 4.2, PGC1a acetyl inh 1.2 and CFTR F508del cor 0.6.
For O=C(Nc1ccccc1)N[C@H]1CC[C@H](CCn2cc(-c3ccccc3F)nn2)O[C@@H]1CO the results were CFTR F508del cor 0.9.
`Cc1sc2nc(SC3CCOC3=O)n(Cc3ccccc3)c(=O)c2c1C` (stereo not given) gave CAL PDZ FP-1 -1.2, ARNT TACC3 PPI -1.5 and CAL PDZ FP-2 -4.0.
For CN(C)CC[C@@H](c1ccc(Cl)cc1)c1ccccn1 the results were CAL PDZ FP-1 -3.0, miR-122 sensor -2.3, ARNT TACC3 PPI -6.4, PGC1a acetyl inh -9.0, CFTR F508del cor -0.2 and CAL PDZ FP-2 0.0.
C[C@@H]1CN([C@@H](C)CO)C(=O)c2cc(NC(=O)Cc3cn(C)c4ccccc34)ccc2O[C@@H]1CN(C)S(=O)(=O)c1ccc(Cl)cc1 was read as miR-122 sensor 44.5[16.7 µM], ARNT TACC3 PPI -18.6, PGC1a acetyl inh 1.8 and CFTR F508del cor 4.0.
Screening CC(C)NC(=O)N(C)C[C@H]1Oc2ccc(N(C)C)cc2CC(=O)N([C@@H](C)CO)C[C@@H]1C returned miR-122 sensor 2.8[16.7 µM], ARNT TACC3 PPI 60.2*, PGC1a acetyl inh 4.5, CFTR F508del cor 0.9 and ARNT Alpha ctr-1 9.5%[42 µM].
Screening CCOc1ccc(Cl)cc1S(=O)(=O)N1CCC(C(=O)NCc2ccccn2)CC1 returned CAL PDZ FP-1 -4.8, miR-122 sensor -6.3, ARNT TACC3 PPI 7.7, CFTR F508del cor -1.5 and CAL PDZ FP-2 -1.3.
Cc1cccc(S(=O)(=O)N[C@H]2CC[C@@H](CCn3cc(-c4ccccn4)nn3)O[C@@H]2CO)c1 was read as ARNT TACC3 PPI 101.6*, PGC1a acetyl inh -8.1, CFTR F508del cor 3.9 and ARNT Alpha ctr-1 43.9µM*.
For Cc1[nH]n(-c2ccccc2)c(=O)c1/C=N/NC(=O)c1cccc(F)c1 the results were CAL PDZ FP-1 -3.0, ARNT TACC3 PPI 58.4*, CFTR F508del cor -0.5, CAL PDZ FP-2 -0.6 and ARNT Alpha ctr-1 43.4µM*.
`O=C(O)COc1ccc(/C=N/NC(=O)COc2nsnc2N2CCOCC2)cc1` gave CAL PDZ FP-1 13.8, miR-122 sensor -11.5, ARNT TACC3 PPI -7.5, PGC1a acetyl inh -0.5 and CAL PDZ FP-2 -0.2.
`O=C(C[C@@H]1CC[C@H](NC(=O)Nc2cc(F)ccc2F)[C@@H](CO)O1)Nc1ccc(-c2ccccc2)cc1` gave ARNT TACC3 PPI 53.8*, PGC1a acetyl inh -3.4, CFTR F508del cor 1.3 and ARNT Alpha ctr-1 0.7%[38 µM].
`Nc1nonc1-n1nnc(C(=O)N/N=C/c2ccc(O)cc2)c1COc1ccc(F)cc1` gave CAL PDZ FP-1 -3.7, miR-122 sensor -4.7, ARNT TACC3 PPI -2.6, PGC1a acetyl inh -7.7, CFTR F508del cor 1.6 and CAL PDZ FP-2 0.4.
O=C(N[C@H]1CC[C@@H](CCn2cc(-c3ccccn3)nn2)O[C@H]1CO)c1ccncc1 was read as ARNT TACC3 PPI 65.3*, PGC1a acetyl inh 6.8, CFTR F508del cor 2.3 and ARNT Alpha ctr-1 31.3µM*.
`COc1cc(CCC(=O)OCC(=O)Nc2ccccc2F)cc(OC)c1OC` gave CAL PDZ FP-1 -3.9, miR-122 sensor -2.9, ARNT TACC3 PPI -5.1, PGC1a acetyl inh -2.2, CFTR F508del cor -1.6 and CAL PDZ FP-2 -2.7.
Cc1cc2c(NC(=O)CC(C)(C)CC(=O)O)cccc2nn1 was read as ARNT TACC3 PPI 27.2*, PGC1a acetyl inh 1.6, CFTR F508del cor 0.0, CAL PDZ FP-2 0.0 and ARNT Alpha ctr-1 -10.0%.
CCOc1ccccc1C(=O)OCC(=O)Nc1nnc(-c2ccccc2)o1 was read as CAL PDZ FP-1 -3.6, miR-122 sensor 3.2, ARNT TACC3 PPI 54.2*, PGC1a acetyl inh 7.2, CFTR F508del cor 0.0, CAL PDZ FP-2 -4.1 and ARNT Alpha ctr-1 -30.5%.
Screening CN1C(=O)c2cc(NC(=O)C3CCCC3)ccc2OC[C@@H]2O[C@H](CC(=O)NCCc3ccncc3)CC[C@H]21 returned PGC1a acetyl inh 1.7 and CFTR F508del cor 2.6.
Cc1cc(=O)[nH]c(N/N=C/c2ccccc2Cl)n1 was read as CAL PDZ FP-1 -2.5, miR-122 sensor -4.6, ARNT TACC3 PPI -13.0, PGC1a acetyl inh 4.1, CFTR F508del cor 0.3 and CAL PDZ FP-2 0.7.
`Cc1cccc(S(=O)(=O)N[C@@H]2CC[C@@H](CCn3cc(-c4ccccn4)nn3)O[C@@H]2CO)c1` gave ARNT TACC3 PPI 98.2*, PGC1a acetyl inh -9.2, CFTR F508del cor 0.5 and ARNT Alpha ctr-1 -35.8%[38 µM].
For CN(Cc1ccccc1)CC(O)COc1ccc(CNCc2nccn2C)cc1 (stereo not given) the results were CAL PDZ FP-1 -4.3, ARNT TACC3 PPI 63.2*, PGC1a acetyl inh -10.5, CFTR F508del cor 5.3, CAL PDZ FP-2 -0.4 and ARNT Alpha ctr-1 -16.3%.
Screening O=C(Nc1nc(-c2ccccn2)cs1)c1ccc(Cl)s1 returned CAL PDZ FP-1 -7.2, miR-122 sensor 12.9, ARNT TACC3 PPI 58.8*, PGC1a acetyl inh -3.3, CFTR F508del cor 4.7, CAL PDZ FP-2 -2.4 and ARNT Alpha ctr-1 28.1µM*.
For CCCNC(=O)Nc1ccc2c(c1)OC[C@H](C)N(C(=O)c1ccccc1F)C[C@@H](C)[C@@H](OC)CN(C)C2=O the results were ARNT TACC3 PPI 52.7*, PGC1a acetyl inh 11.5, CFTR F508del cor -1.3 and ARNT Alpha ctr-1 -2.4%[42 µM].
`COc1ccc(NC(=O)Nc2ccc3c(c2)C(=O)N([C@H](C)CO)C[C@@H](C)[C@H](CN(C)S(=O)(=O)c2ccc(OC)cc2)O3)cc1` gave miR-122 sensor 18.3[16.7 µM], ARNT TACC3 PPI 10.9, PGC1a acetyl inh -3.9 and CFTR F508del cor -2.1.
`Cc1noc(C)c1NC(=O)Nc1ccc2c(c1)C(=O)N([C@H](C)CO)C[C@H](C)[C@H](CN(C)Cc1ccc(Cl)c(Cl)c1)OCCCC[C@H](C)O2` gave miR-122 sensor -3.6[16.7 µM], ARNT TACC3 PPI 30.0, PGC1a acetyl inh -15.1 and CFTR F508del cor -0.7.
`COc1ccc(NC(=O)Nc2cccc3c2O[C@@H](CN(C)C(=O)Nc2ccc4c(c2)OCO4)[C@@H](C)CN([C@H](C)CO)C3=O)cc1` gave miR-122 sensor 1.5[16.7 µM], ARNT TACC3 PPI 5.0, PGC1a acetyl inh 4.7 and CFTR F508del cor -1.0.
`Cc1ccc(C(=O)Nc2nc(-c3ccccn3)cs2)s1` gave CAL PDZ FP-1 -2.9, miR-122 sensor -14.8, ARNT TACC3 PPI 54.4*, PGC1a acetyl inh 15.6, CFTR F508del cor 4.8, CAL PDZ FP-2 -3.2 and ARNT Alpha ctr-1 37.6µM*.
